Assay results taken from ChEMBL document CHEMBL1641525, “Antiproliferative and apoptotic sesquiterpene lactones from Carpesium faberi” (Bioorg Med Chem Lett, 2011).
Converted amounts (≈) assume the structure as drawn. The source made the active and inactive calls. The rule behind the calls is not given here.

Assays:
MCF7 [1] = experiment: Antiproliferative activity against human MCF7 cells after 48 hrs by MTT assay; type: functional, cell-based; conditions: MCF7, 48 h
Method in brief: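 MCF-7 (ATCC) grown in DMEM + 10% heat-inactivated FBS, penicillin/streptomycin, 37 °C, 5% CO2. Exponential cells seeded 4.0×10^3/well; after 24 h treated with a range of concentrations for 48 h in the dark. Medium refreshed, then MTT (1 mg/mL) for 4 h; formazan dissolved in DMSO, OD 570 nm. 0.5% DMSO negative control. IC50 from log concentration–viability curves.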

MCF7 [2] = experiment: Cell cycle arrest in human MCF7 cells assessed as accumulation at G2/M phase at IC50 concentration after 24 hrs using propidium iodide staining by flow cytometry; type: functional, cell-based
MCF7 [3] = experiment: Cell cycle arrest in human MCF7 cells assessed as accumulation at sub-G1 phase at IC50 concentration after 24 hrs using propidium iodide staining by flow cytometry; type: functional

Row | Compound | IC50 (MCF7 [1]) [µg/mL] | Activity (MCF7 [2]) | Activity (MCF7 [3]) [%]
1 | O=c1[nH]cc(F)c(=O)[nH]1 [FLUOROURACIL] | 14.1 (≈ 108 µM) | – | –
2 | C/C(=C\CO)CC[C@@H]1[C@@]2(C)CCCC(C)(C)[C@@H]2CC[C@@]1(C)O | 18.6 (≈ 60.3 µM) | – | –
3 | C=C1C[C@H](O)C[C@]2(C)C[C@H]3OC(=O)[C@@H](C)[C@H]3C[C@@]12O | > 50 | – | –
4 | C=C1C(=O)O[C@@H]2C[C@@H](C)[C@@H]3CCC(=O)[C@@]3(C)C[C@H]12 | 3.9 (≈ 15.7 µM) | – | –
5 | C=C1C(=O)O[C@H]2C=C(C)[C@@H]3CC[C@](C)(O)[C@@H]3C[C@H]12 [4-EPI-ISOINUVISCOLIDE] | 16.3 (≈ 65.6 µM) | – | –
6 | C=C1C(=O)O[C@H]2C[C@](C)(O)C3=CC[C@](C)(O)[C@@H]3C[C@H]12 | 31.9 (≈ 121 µM) | – | –
7 | C=C1C(=O)O[C@@H]2C[C@H](C)C(CCC(C)=O)=CC[C@H]12 [TOMENTOSIN] | > 50 | – | –
8 | C[C@@H]1C(=O)O[C@@H]2C[C@@]3(C)O[C@@H]3C[C@H](O)[C@@]3(C)O[C@@H]3C[C@H]12 [CARABROLACTONE A] | > 50 | – | –
9 | C/C(=C\CO)CCC[C@H](C)CCC[C@H](C)CCCC(C)C [TRANS-PHYTOL] | > 50 | – | –
10 | C=C1C(=O)O[C@@H]2C[C@]3(C)[C@@H](CC[C@H](C)OC(C)=O)[C@@H]3C[C@H]12 | 9.4 (≈ 32.2 µM) | Active | > 5
11 | COc1cccc2c1C(=O)c1c(O)c3c(c(O)c1C2=O)C[C@@](O)(C(C)=O)C[C@@H]3O[C@H]1C[C@H](N)[C@H](O)[C@H](C)O1 [DAUNORUBICIN] | 0.5 (≈ 0.948 µM) | – | –
12 | C[C@@H]1C[C@@H]2OC(=O)[C@@H](C)[C@H]2C[C@]2(C)[C@@H](O[C@@H]3O[C@H](CO)[C@@H](O)[C@H](O)[C@H]3O)CC[C@@H]12 | > 50 | – | –
13 | C=C1C(=O)O[C@H]2C[C@@H](C)[C@@H]3CC[C@H](O)[C@@]3(C)C[C@H]12 [PSEUDOGUAIANOLIDE] | 9.8 (≈ 39.1 µM) | Active | –
14 | C=C1C(=O)O[C@@H]2C[C@@]3(C)CCCC(=C)[C@]3(O)C[C@H]12 [TELEKIN] | 3 (≈ 12.1 µM) | Active | –
15 | C=C1C(=O)O[C@H]2C[C@@H](C)[C@@H]3CC[C@H](O)[C@@]3(C)[C@@H](O)[C@H]12 [CARABROLACTONE B] | 10.7 (≈ 40.2 µM) | – | –
16 | C=C1C(=O)O[C@@H]2C[C@](C)(O)C3=CC[C@](C)(O)[C@@H]3C[C@H]12 | 38.8 (≈ 147 µM) | – | –
17 | C=C1C(=O)O[C@@H]2C[C@](C)(O)C3=CC[C@@](C)(O)[C@@H]3C[C@H]12 | 26.5 (≈ 100 µM) | – | –
18 | C=C1C(=O)O[C@H]2C[C@@](C)(O)C3=CC[C@](C)(O)[C@@H]3C[C@H]12 [GUAIANOLIDE] | 31.7 (≈ 120 µM) | Active | > 5
19 | C=C1C(=O)O[C@@H]2C[C@@]3(C)C[C@@H](O)CC(=C)[C@@H]3C[C@H]12 [IVALIN] | 12.5 (≈ 50.3 µM) | – | –
